Key:
[1] = molecular target: T1, Protein kinase C epsilon type (Homo sapiens) (UniProt Q02156); experiment: (§1) Inhibition of recombinant PKCepsilon (unknown origin)-MBP-tagged RACK2 interaction after 1 hr by ELISA-based assay relative to untreated control; set-up: residual binding, % of control: concentration or dose not given beside the values; settings: values are per cent of control
T1 sequence (whole entry): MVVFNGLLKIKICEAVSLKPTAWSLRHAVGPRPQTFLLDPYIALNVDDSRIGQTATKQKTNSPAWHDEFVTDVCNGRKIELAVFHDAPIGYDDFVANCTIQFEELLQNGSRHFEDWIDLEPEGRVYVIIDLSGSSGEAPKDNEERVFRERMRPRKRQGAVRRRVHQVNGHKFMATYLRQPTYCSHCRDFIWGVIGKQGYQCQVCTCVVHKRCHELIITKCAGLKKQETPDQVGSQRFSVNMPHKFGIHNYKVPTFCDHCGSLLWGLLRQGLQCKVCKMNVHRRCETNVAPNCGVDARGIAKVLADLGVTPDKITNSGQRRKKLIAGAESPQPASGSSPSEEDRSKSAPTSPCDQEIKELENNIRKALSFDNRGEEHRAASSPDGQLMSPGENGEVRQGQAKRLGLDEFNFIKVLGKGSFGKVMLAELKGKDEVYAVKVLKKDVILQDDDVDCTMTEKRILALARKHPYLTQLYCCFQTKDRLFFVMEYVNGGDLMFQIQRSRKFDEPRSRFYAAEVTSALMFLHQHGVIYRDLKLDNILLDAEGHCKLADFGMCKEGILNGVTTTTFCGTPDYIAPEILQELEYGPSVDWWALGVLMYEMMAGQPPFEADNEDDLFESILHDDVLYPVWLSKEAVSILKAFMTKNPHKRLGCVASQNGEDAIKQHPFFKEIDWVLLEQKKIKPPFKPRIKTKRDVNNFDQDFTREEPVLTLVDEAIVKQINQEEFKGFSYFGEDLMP
Outline: (§2)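 ELISA: plates coated with 100 ng recombinant PKCε in 20 mM Tris-HCl/100 mM NaCl pH 7.5 overnight at 4 °C, blocked with 3% BSA; PKCε activated 10 min at 30 °C with 60 μg/mL phosphatidylserine and 100 nM TPA; RACK2-MBP preincubated with agent 30 min, then 500 ng added for 1 h binding; anti-RACK2/HRP detection, ABTS at 420 nm; four experiments, quadruplicates, normalized to control; IC50 via CalcuSyn.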

[2] = molecular target: T2, Protein kinase C epsilon type (Homo sapiens, UniProt Q02156); experiment: as §1; outline: as §2
T2 sequence (Q02156 whole entry): T1 sequence (whole entry)

| Compound | residual binding, % of control [1] [%] | IC50 [2] [µM] |
| --- | --- | --- |
| COC(=O)c1cccc(NC(=O)c2sc3nc4cc5c(cc4cc3c2N)OCCO5)c1 | 90.9 |  |
| COc1ccc2cc3c(N)c(C(=O)Nc4c(C)cccc4C)sc3nc2c1 | 60.8 |  |
| CC(O)c1cccc(NC(=O)C2Sc3nc4cc5c(cc4cc3C2N)OCCO5)c1 (configuration not stated) | 102 |  |
| C/C(=N\O)c1cccc(NC(=O)c2sc3nc4cc5c(cc4cc3c2N)OCCO5)c1 | 46.2 |  |
| CC(=O)c1cccc(NC(=O)c2cc3cc4cc5c(cc4nc3s2)OCO5)c1 | 51.2 |  |
| CC(=O)c1cccc(NC(=O)c2cc3cc4cc5c(cc4nc3s2)OCCO5)c1 | 64.9 |  |
| CCOc1ccc2nc(NC(=O)c3sc4nc5cc(OC)ccc5cc4c3N)sc2c1 | 37.7 | 25.5 |
| H-EAVSLKPT-OH |  | 1.02 |
| Nc1c(C(=O)Nc2cccc(Cl)c2Cl)sc2nc3cc4c(cc3cc12)OCCO4 | 57.6 |  |
| CCOC(=O)Cc1csc(NC(=O)c2sc3nc4ccc(OCC)cc4cc3c2N)n1 | 32.4 |  |
| CO/N=C(\C)c1cccc(NC(=O)c2sc3nc4cc5c(cc4cc3c2N)OCCO5)c1 | 48.3 |  |

Source: ChEMBL document CHEMBL3259708, “Thienoquinolines as novel disruptors of the PKCε/RACK2 protein-protein interaction” (J Med Chem, 2014)
